Measured values reported in ChEMBL document CHEMBL4004832, “Synthesis, surfactant properties and antimicrobial activities of methyl glycopyranoside ethers” (2017).

What was measured:
[1] = Surfactant property of the compound in water assessed as critical micelle concentration or minimal hydrotropic concentration by platinum rod based tensiometric method
How it was run: (§1)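 Surface tension of aqueous solutions was measured by a rod method based on the Wilhelmy plate. Water was progressively concentrated with a stock surfactant solution at constant volume. At each concentration, readings continued until stable (SD of the last 5 values 0.2 mN/m). MHC or CMC and the plateau γsat were taken from the tension vs concentration curves.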

[2] = Surfactant property of the compound in aqueous solution assessed as critical micelle concentration or minimal hydrotropic concentration; how it was run: as §1
Escherichia coli = assay: Antibacterial activity against Escherichia coli ATCC 8739 after 18 hrs by broth microdilution assay; format: functional; settings: ATCC 8739, 18 h
Pseudomonas aeruginosa = assay: Antibacterial activity against Pseudomonas aeruginosa ATCC 27853 after 18 hrs by broth microdilution assay; format: functional; settings: ATCC 27853, 18 h
Listeria monocytogenes [3] = assay: Antibacterial activity against Listeria monocytogenes CIP 103575 after 18 hrs by broth microdilution assay; format: functional; settings: CIP 103575, 18 h
How it was run: (§2)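 Broth MIC testing on Gram-positive strains followed CLSI M100-S17 recommendations. […] Values are in mmol/L. Amoxicillin was the control for Listeria and Enterococcus strains and oxacillin for S. aureus strains.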

Staphylococcus aureus [4] = assay: Antibacterial activity against Staphylococcus aureus ATCC 29213 after 18 hrs by broth microdilution assay; format: functional; settings: ATCC 29213, 18 h; how it was run: as §2
Enterococcus faecalis [5] = assay: Antibacterial activity against Enterococcus faecalis ATCC 29212 after 18 hrs by broth microdilution assay; format: functional; settings: ATCC 29212, 18 h; how it was run: as §2
Listeria monocytogenes [6] = assay: Antibacterial activity against Listeria monocytogenes isolate 015189074801 after 18 hrs by broth microdilution assay; format: functional; settings: isolate 015189074801, 18 h; how it was run: as §2
Listeria monocytogenes [7] = assay: Antibacterial activity against Listeria monocytogenes isolate 015170199001 after 18 hrs by broth microdilution assay; format: functional; settings: isolate 015170199001, 18 h; how it was run: as §2
Listeria monocytogenes [8] = assay: Antibacterial activity against Listeria monocytogenes isolate 015181840701 after 18 hrs by broth microdilution assay; format: functional; settings: isolate 015181840701, 18 h; how it was run: as §2
Enterococcus faecalis [9] = assay: Antibacterial activity against Enterococcus faecalis isolate 015206179901 after 18 hrs by broth microdilution assay; format: functional; settings: isolate 015206179901, 18 h; how it was run: as §2
Enterococcus faecium [10] = assay: Antibacterial activity against Enterococcus faecium CIP 103510 after 18 hrs by broth microdilution assay; format: functional; settings: CIP 103510, 18 h
How it was run: (§3)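 Enterococcus faecium strains (reference, clinical isolates, VanA isolate) tested by MIC following CLSI recommendations (M100-S17), with amoxicillin as control. […] Values are expressed in mmol/L.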

Enterococcus faecium [11] = assay: Antibacterial activity against […] Enterococcus faecium isolate 0151850763 after 18 hrs by broth microdilution assay; format: functional; settings: isolate 0151850763, 18 h; how it was run: as §3
Enterococcus faecium [12] = assay: Antibacterial activity against Enterococcus faecium isolate 015205731401 after 18 hrs by broth microdilution assay; format: functional; settings: isolate 015205731401, 18 h; how it was run: as §2
Enterococcus faecium [13] = assay: Antibacterial activity against Enterococcus faecium isolate 015205261801 after 18 hrs by broth microdilution assay; format: functional; settings: isolate 015205261801, 18 h; how it was run: as §3
Staphylococcus aureus [14] = assay: Antibacterial activity against Staphylococcus aureus ATCC 25923 after 18 hrs by broth microdilution assay; format: functional; settings: ATCC 25923, 18 h
How it was run: (§4)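 Staphylococcus aureus reference strains and methicillin- and daptomycin-resistant isolates tested by MIC according to CLSI guidance (M100-S17), with oxacillin as control. The endpoint is the lowest concentration with no growth in all replicates versus a negative control at 18 h. Values are reported in mmol/L.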

Staphylococcus aureus [15] = assay: Antibacterial activity against methicillin-resistant Staphylococcus aureus LAC USA300 after 18 hrs by broth microdilution assay; format: functional; how it was run: as §4
Staphylococcus aureus [16] = assay: Antibacterial activity against methicillin-resistant Staphylococcus aureus Mu3 after 18 hrs by broth microdilution assay; format: functional; settings: Mu3, 18 h; how it was run: as §4
Staphylococcus aureus [17] = assay: Antibacterial activity against methicillin-resistant Staphylococcus aureus isolate HT 2004-0012 after 18 hrs by broth microdilution assay; format: functional; settings: isolate HT 2004-0012, 18 h; how it was run: as §4
Staphylococcus aureus [18] = assay: Antibacterial activity against methicillin-resistant Staphylococcus aureus isolate LY 1999-0053 after 18 hrs by broth microdilution assay; format: functional; settings: isolate LY 1999-0053, 18 h; how it was run: as §4
Staphylococcus aureus [19] = assay: Antibacterial activity against methicillin-resistant Staphylococcus aureus isolate HT 2002-0417 after 18 hrs by broth microdilution assay; format: functional; settings: isolate HT 2002-0417, 18 h; how it was run: as §4
Staphylococcus aureus [20] = assay: Antibacterial activity against methicillin-resistant Staphylococcus aureus isolate HT 2006-1004 after 18 hrs by broth microdilution assay; format: functional; settings: isolate HT 2006-1004, 18 h; how it was run: as §4
Staphylococcus aureus [21] = assay: Antibacterial activity against daptomycin-resistant Staphylococcus aureus isolate ST 2015-0188 after 18 hrs by broth microdilution assay; format: functional; settings: isolate ST 2015-0188, 18 h; how it was run: as §4
Staphylococcus aureus [22] = assay: Antibacterial activity against daptomycin-resistant Staphylococcus aureus isolate ST 2014-1288 after 18 hrs by broth microdilution assay; format: functional; settings: isolate ST 2014-1288, 18 h; how it was run: as §4
Staphylococcus aureus [23] = assay: Antibacterial activity against daptomycin-resistant Staphylococcus aureus isolate ST 2015-0989 after 18 hrs by broth microdilution assay; format: functional; settings: isolate ST 2015-0989, 18 h; how it was run: as §4

CCCCCCCCCCCCO[C@H]1[C@H](O)[C@@H](O)[C@@H](OC)O[C@@H]1CO
0.046 mmol/L: CMC [1]

CCCCCCCCCCCCO[C@@H]1O[C@H](CO)C(O[C@H]2O[C@H](CO)[C@@H](O)[C@H](O)[C@H]2O)[C@H](O)[C@H]1O (single isomer, unassigned)
0.2 mmol/L: CMC [2]

CCCCC[C@@H]1OC[C@H]2O[C@H](OC)[C@H](O)[C@@H](O)[C@@H]2O1
6.5 mmol/L: CMC [1]
> 4000 µM: MIC (Escherichia coli) | MIC (Pseudomonas aeruginosa) | MIC (Listeria monocytogenes [3]) | MIC (Staphylococcus aureus [4]) | MIC (Enterococcus faecalis [5])

CCCCCCCCCCC[C@@H]1OC[C@H]2O[C@@H](OC)[C@H](O)[C@@H](O)[C@@H]2O1
370 µM: MIC (Staphylococcus aureus [19])
20 µM: MIC (Enterococcus faecium [13])
40 µM: MIC (Listeria monocytogenes [3]) | MIC (Listeria monocytogenes [6]) | MIC (Listeria monocytogenes [7]) | MIC (Enterococcus faecium [12])
90 µM: MIC (Enterococcus faecalis [9]) | MIC (Enterococcus faecium [10]) | MIC (Enterococcus faecium [11])
180 µM: MIC (Staphylococcus aureus [4]) | MIC (Enterococcus faecalis [5]) | MIC (Listeria monocytogenes [8]) | MIC (Staphylococcus aureus [14]) | MIC (Staphylococcus aureus [15]) | MIC (Staphylococcus aureus [16]) | MIC (Staphylococcus aureus [17]) | MIC (Staphylococcus aureus [18]) | MIC (Staphylococcus aureus [20]) | MIC (Staphylococcus aureus [21]) | MIC (Staphylococcus aureus [22]) | MIC (Staphylococcus aureus [23])

CCCCCCCCCCCCOC[C@H]1O[C@H](OC)[C@H](O)[C@@H](O)[C@@H]1O
0.03 mmol/L: CMC [1]
40 µM: MIC (Listeria monocytogenes [3]) | MIC (Staphylococcus aureus [4])

CCCCCCCCC[C@@H]1OC[C@H]2O[C@H](OC)[C@H](O)[C@@H](O)[C@@H]2O1
0.15 mmol/L: CMC [1]

CCCCCCCCCCC[C@@H]1OC[C@H]2O[C@H](OC)[C@H](O)[C@@H](O)[C@@H]2O1
> 0.06 mmol/L: CMC [1]

CCCCCCCCCCCC(=O)OC[C@H]1O[C@H](O[C@H]2[C@H](O)[C@@H](O)C(O)O[C@@H]2CO)[C@H](O)[C@@H](O)[C@@H]1O (some centres not stated)
0.24 mmol/L: CMC [2]

CCCCCCCCCCCCOC[C@H]1O[C@H](OC)[C@@H](O)[C@@H](O)[C@@H]1O
180 µM: MIC (Staphylococcus aureus [16]) | MIC (Staphylococcus aureus [20]) | MIC (Staphylococcus aureus [21]) | MIC (Staphylococcus aureus [23])
20 µM: MIC (Listeria monocytogenes [6])
90 µM: MIC (Listeria monocytogenes [3]) | MIC (Staphylococcus aureus [4]) | MIC (Enterococcus faecalis [9]) | MIC (Enterococcus faecium [10]) | MIC (Staphylococcus aureus [14]) | MIC (Staphylococcus aureus [15]) | MIC (Staphylococcus aureus [17]) | MIC (Staphylococcus aureus [18]) | MIC (Staphylococcus aureus [19]) | MIC (Staphylococcus aureus [22])
40 µM: MIC (Enterococcus faecalis [5]) | MIC (Listeria monocytogenes [7]) | MIC (Listeria monocytogenes [8]) | MIC (Enterococcus faecium [11]) | MIC (Enterococcus faecium [12]) | MIC (Enterococcus faecium [13])

CCCCCCCCCCCCOC[C@H]1O[C@H](OC)[C@H](O)[C@@H](O)[C@H]1O
90 µM: MIC (Enterococcus faecium [12])
20 µM: MIC (Enterococcus faecium [13])
350 µM: MIC (Enterococcus faecium [11])
0.47 mmol/L: CMC [1]
> 710 µM: MIC (Staphylococcus aureus [4]) | MIC (Enterococcus faecium [10]) | MIC (Staphylococcus aureus [14]) | MIC (Staphylococcus aureus [15]) | MIC (Staphylococcus aureus [16]) | MIC (Staphylococcus aureus [17]) | MIC (Staphylococcus aureus [18]) | MIC (Staphylococcus aureus [19]) | MIC (Staphylococcus aureus [20]) | MIC (Staphylococcus aureus [21]) | MIC (Staphylococcus aureus [22]) | MIC (Staphylococcus aureus [23])
180 µM: MIC (Listeria monocytogenes [3]) | MIC (Enterococcus faecalis [5]) | MIC (Listeria monocytogenes [6]) | MIC (Listeria monocytogenes [7]) | MIC (Listeria monocytogenes [8]) | MIC (Enterococcus faecalis [9])

CCCCCCCCCCCC(=O)OC[C@H]1O[C@H](OC)[C@H](O)[C@@H](O)[C@@H]1O
80 µM: MIC (Listeria monocytogenes [3])
320 µM: MIC (Staphylococcus aureus [4])
0.052 mmol/L: CMC [2]

CCCCCCOC[C@H]1O[C@H](OC)[C@H](O)[C@@H](O)[C@@H]1O
> 4000 µM: MIC (Escherichia coli) | MIC (Pseudomonas aeruginosa) | MIC (Listeria monocytogenes [3]) | MIC (Staphylococcus aureus [4]) | MIC (Enterococcus faecalis [5])
13.4 mmol/L: CMC [1]
